ChEMBL document CHEMBL1811918, “Sesquiterpene and norsesquiterpene derivatives from Sanicula lamelligera and their biological evaluation” (J Nat Prod, 2011)
pEC50, pIC50: −log10 of the molar value. Residues, ends and D or L forms follow the SMILES beside them. *: point of attachment. Cbz = O=C(OCc1ccccc1)*

Assays:
SW480 = assay: Cytostatic activity against human SW480 cells after […] by MTT assay; format: functional, cell-based
Outline: (§1)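 MTT viability in human tumor lines exposed to a concentration series for 48 h. Adherent cells were allowed to attach for 12 h before dosing. Suspension cells were seeded immediately before dosing at (1–2) × 10^5 cells/mL. DMSO wells served as negative control and DDP (cisplatin) as positive control. IC50 was calculated from viability.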

[1] = Cytotoxicity against human C8166 cells after 3 days by MTT assay; format: cell-based
Outline: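 C8166 cells were seeded in triplicate with or without a concentration series and held at 37 C for 3 days, with compound-free wells as negative control. Viable cells were quantified by MTT absorbance at 595/630 nm. CC50, the 50% reduction in viable cells, was taken from the dose–response curve.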

MCF7 = assay: Cytostatic activity against human MCF7 cells after […] by MTT assay; format: functional, cell-based; outline: as §1
RAW264.7 = assay: Antiinflammatory against mouse RAW264.7 cells assessed as inhibition of LPS-induced nitric oxide production; format: functional, cell-based
Outline: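 Nitric oxide production was measured in LPS-stimulated RAW 264.7 macrophages, with DMSO wells as negative control and MG-132 as positive control. IC50 was derived.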

SMMC-7721 = assay: Cytostatic activity against human SMMC7721 cells after […] by MTT assay; format: functional, cell-based; outline: as §1
[2] = Therapeutic index, ratio of CC50 for human C8166 cells to EC50 for Human immunodeficiency virus 1 3B infected in human C8166 cells; format: cell-based; settings: read-out: Ratio CC50/EC50
Outline: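 Ratio of CC50 (MTT viability of uninfected C8166 cells, 3 days, 37 C) to EC50 (syncytium counts in HIV-1 IIIB-infected C8166 cells, 3 days, 37 C).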

[3] = test system: Human immunodeficiency virus 1; assay: Antiviral activity against Human immunodeficiency virus 1 3B infected in human C8166 cells assessed as numbers of syncytia after 3 days by syncytium counting; settings: C8166, 72 h
A549 = assay: Cytostatic activity against human A549 cells after […] by MTT assay; format: functional, cell-based; outline: as §1
HL-60 = assay: Cytostatic activity against human HL60 cells after […] by MTT assay; format: functional, cell-based; outline: as §1
[4] = test system: Human immunodeficiency virus 1; assay: Antiviral activity against Human immunodeficiency virus 1 3B infected in human C8166 cells assessed as numbers of syncytia after 3 days by MTT assay; format: functional, organism-based; settings: C8166, 72 h
Outline: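 Compounds at various concentrations were added to C8166 cells (8 × 10^5/mL) infected with HIV-1 IIIB and incubated at 37 C for 3 days. The cytopathic effect was scored by counting syncytia, with AZT as positive control. EC50 came from the percentage of syncytial cells relative to the infected untreated control.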

SMILES | pIC50 (SW480) | CC50 at 72 h [1] [µM] | pIC50 (MCF7) | pIC50 (RAW264.7) | pIC50 (SMMC-7721) | selectivity ratio [2] | pEC50 [3] | pIC50 (A549) | pIC50 (HL-60) | pEC50 [4]
C=C1CC[C@@H](O)[C@@]2(C)CC[C@H](C(C)C)[C@@H](O)[C@H]12 | 4.43 | 68.1 | 4.45 | 4.55 | 4.49 | 2.1 | 4.50 | 4.38 | 4.51 | 
C=C1CC[C@H](O)[C@@]2(C)CC[C@@H]([C@@H](O)C(C)C)[C@H]12 | < 4.19 | 398 | < 4.19 | < 4.19 | < 4.19 | 2.4 | 3.78 | < 4.19 | < 4.19 | 
Cc1cn([C@H]2C[C@H](N=[N+]=[N-])[C@@H](CO)O2)c(=O)[nH]c1=O [ZIDOVUDINE] |  | 4070 |  |  |  | 214000 |  |  |  | 8.35
CC(C)C[C@@H](C=O)NC(=O)[C@H](CC(C)C)NC(=O)[C@H](CC(C)C)NC(=O)OCc1ccccc1 [MG-132] (Cbz-Leu-Leu-Leu-aldehyde) |  |  |  | 6.36 |  |  |  |  |  | 
CC(C)[C@H]1CC[C@@]2(C)[C@@H]1[C@@H]1O[C@]1(CO)CC[C@@H]2O [SANICULAMOID B] | < 4.19 | 358 | < 4.19 | < 4.19 | < 4.19 | 2.9 | 3.90 | < 4.19 | < 4.19 | 
C=C1CC[C@@H](O)[C@]2(C)CC[C@@](O)(C(C)C)C[C@@H]12 | < 4.19 | > 420 | < 4.19 | < 4.19 | < 4.19 |  | < 3.38 | < 4.19 | < 4.19 | 
C[C@H](/C=C/[C@]12O[C@@]1(C)C[C@@H](O)CC2(C)C)O[C@@H]1O[C@H](CO)[C@@H](O)[C@H](O)[C@H]1O [PHLOMUROSIDE] | < 4.19 | > 258 | < 4.19 | < 4.19 | < 4.19 |  | < 3.59 | < 4.19 | < 4.19 | 
CC(=O)/C=C/[C@@]1(O)C(C)=CC(=O)CC1(C)C | < 4.19 | > 450 | < 4.19 | < 4.19 | < 4.19 |  | < 3.35 | < 4.19 | < 4.19 | 
CC(C)(O)[C@H]1C[C@H]2[C@H](CC[C@@]2(C)O)[C@](C)(O)C[C@@H]1O [SANICULAMOID C] | < 4.19 | > 368 | < 4.19 | < 4.19 | < 4.19 |  | < 3.43 | < 4.19 | < 4.19 | 
CC(=O)CC[C@@H](C(C)C)[C@@H]1[C@H]2CCC(=O)[C@H]21 [SANICULAMOID D] | < 4.19 | > 450 | < 4.19 | < 4.19 | < 4.19 | > 2.3 | 3.71 | < 4.19 | < 4.19 | 
C=C(C)[C@@H]1CC[C@@]2(C)[C@H](O)CC[C@@](C)(O)[C@@H]2C1 [CYPERUSOL C] | < 4.19 | > 420 | < 4.19 | < 4.19 | < 4.19 | > 2.8 | 3.82 | < 4.19 | < 4.19 | 
CC(C)C1=C[C@@H]2[C@H](CC[C@@]2(C)O)[C@@](C)(O)CC1 [GUAIANEDIOL] | < 4.19 | > 420 | < 4.19 | < 4.19 | < 4.19 |  | < 3.38 | < 4.19 | < 4.19 | 
CC(C)[C@H]1CC[C@@]2(C)[C@@H]1[C@H]1O[C@@H]2CC[C@@H]1C(=O)O [SANICULAMOID A1] | < 4.19 | 195 | < 4.19 | < 4.19 | < 4.19 | 1.2 | 3.79 | < 4.19 | < 4.19 | 
C=C1CC[C@H]2[C@@H]([C@@H]3[C@@H]1CC[C@@]3(C)O)C2(C)C | < 4.19 | 170 | < 4.19 | < 4.19 | < 4.19 | 1.6 | 3.98 | < 4.19 | < 4.19 | 
C=C1CC[C@@H](O)[C@]2(C)CC[C@H](CC(C)(C)O)[C@@H]12 | < 4.19 | > 420 | < 4.19 | < 4.19 | < 4.19 |  | < 3.38 | < 4.19 | < 4.19 | 
CC(=O)C=C=C1C(C)(C)C[C@H](O)C[C@@]1(C)O[C@@H]1O[C@H](CO)[C@@H](O)[C@H](O)[C@H]1O [CITROSIDE B] | < 4.19 | > 259 | < 4.19 | < 4.19 | < 4.19 |  | < 3.59 | < 4.19 | < 4.19 | 
